To fix the notation:
B1: tRNA (parent)
chain: GUUCCGUUGGCGUAAUGGUAACGCGUCUCCCUCCUAAGGAGAAGACUGCGGGUUCGAGUCCCGUACGGAACG

Variants at the floor of the assay were thinned out. A value given as a limit tells only on which side of the number the result lay.

The variants in the data set derive from B1. Briefly: yeast fitness relative to wild type (ratio to wild type); higher = fitter; tRNA-Arg(CCU), competitive growth, 37 C, YPD. A digest of the protocol: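 Gene amplicons from the start population and from each of six end populations were read by 100-nucleotide paired-end sequencing. Those end populations came from pooled Saccharomyces cerevisiae strains carrying tRNA-Arg(CCU) gene variants at the native locus, competed in YPD at 37°C for 24 hours. Fitness relative to wild type was worked out from changes in genotype frequencies. Genotypes needed ≥ 100 starting reads, and estimates < 0.5 were set to 0.5.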
On to GUACCGUUCGCGUAAUGGUGACGCGUCUCCCUCCUAAGGGGAAGACUGCGGGUUCGAGUCCCGCACGGAACG [U3A G9C A20G A40G U64C], for which the yeast fitness is no more than 0.5.
In the case of GUACCGUUGGCGUAAUGGUAACGCAUCUCCCUCCUAAGGAGAAGACUGCGGGUUCGACUCCCGUAUGGAACG [U3A G25A G58C C66U] it was 0.596; in that of GUACCGUUGGCAUAAUGGAAACGCGUCUCCCUCCUAACGAGAAGACUACGGGUUCGAGUCCCGUACGGAACG [U3A G12A U19A G38C G48A], no more than 0.5; in that of GUACCGUUGGCGCAAUGGUAACGCGUCUACCUCCUAAGGAGAGGACUGCGGGUUCGAGUCCCGUACCGAACG [U3A U13C C29A A43G G67C], 0.595.
In the case of GUACCGUUGGCGUAAUGGUAACGCGUCUCCCUCCUAAGGAGAAGACUGCGGGUUCAAGUCCCGUACGGAACG [U3A G56A] it was 1.02; in that of GUACCGUUGGCGUAAUGGUAACGCGUCUCCCUCCUAAGGAGAAGACUGCGGGUUCCAGUCCCGUACGGAACG [U3A G56C], 0.716; in that of GUACCGUUGCCGUAAUGGUAACGCGUCUCCCUCCUUAGGCGAAGACUGCGGGUUCGAGUGCCGUACGGAACG [U3A G10C A36U A40C C60G], 0.569.
For the variant GUACCGUUGGCAUAGUGGUAACGUGUCUCCCUCCUAAGGAGAAGUCUGCGGGUUCGAGUCCCGUACGGAACG [U3A G12A A15G C24U A45U], the yeast fitness is no more than 0.5.
With GUACCGUUGGCCUAAUGGUAACGCGUCUCCCUCCUAAGGAGAAGACUGCGGGUUCGAAUCCCGUAUGGAACG [U3A G12C G58A C66U], the yeast fitness is no more than 0.5.
As to GUACCGUAGGCGUAAUGGUAACGCGUGUCCCUCCUAAGGAGAAGACUGCGGGUUCGAGUCCCGUACGGAACG [U3A U8A C27G], the yeast fitness was no more than 0.5.
Regarding GUACCGUUCGCGUAAUGGUGACGCGUCUACCUCCUAAGGAGAAGACUGCGGGUUCAAGUCCCGUACUGAACG [U3A G9C A20G C29A G56A G67U], the yeast fitness was no more than 0.5.
Consider GUACCGUUAGCGUAAUGGAAACGCGUCUCCCUCCUAAGGAGAACACUGCGGGUUCGAGUCUGGUACGGAACG [U3A G9A U19A G44C C61U C62G], for which the yeast fitness was no more than 0.5.
In the case of GUACCGUUGGCAUAAUGGAAACGCGUCUCCCUCCUAAGGAGAAGACUGCGGGUUCGAGUACCGUACGGACCG [U3A G12A U19A C60A A70C], the yeast fitness was 0.569.
The figure for GUACCGUUGGCGUAAUGGUAACCCGUCUCCCUCCUAAGGAGAAGAAUGAGGGUUCGAGUCGCGUACGGAACG [U3A G23C C46A C49A C61G] is no more than 0.5; for GUACCGGUGGCGUAAUGGUAACGCGUCUGCCUCCUAAGGAGAAGACUGUGGGUUCGAGUCCCGUACGGAACG [U3A U7G C29G C49U] it is no more than 0.5; for GUACCGUUGGCGUAAUAGUAAUGCGUCUCCCUCCCAAGGAGAAGACUGCGGGUUCGAGUCCCGUGCGGAACG [U3A G17A C22U U35C A65G] it is no more than 0.5.
The figure for GUACCGUUGCCGUAAUGGUAACGCGUCUCCCUCCUUAGGCGAAGACUGCGGGUUCGGGUGCCGUACGGAACG [U3A G10C A36U A40C A57G C60G] is no more than 0.5.
The figure for GUACCGUUGGCGCAAUGGUAACGCGUCUCCCUCCUAAGGAGAAGACUGCGGGUUCGAGUCCCGUACGAAACG [U3A U13C G68A] is 0.528.
Take GUACCGGUGGCGUAAUGGUAACGCGUCUCCCUCCUAAGGAGAAGACUGCGGGUUCGAGUCCCGUACGGAACG [U3A U7G]: the yeast fitness was determined as 0.734.
As for GUACCGUUGGCGUAAUGGUAACGCGUCUCCCUCCUAAGGAGAAGACUGCGGGUUCGAGUCCCGUACGAAACG [U3A G68A], the yeast fitness was determined as 0.854.
On to GUACCGUUAGCGUAAUGGUAACGCGUCUCACUCCUAAGGAGUAGACUGUGGGUUCGAGCCCCGUACGGCACG [U3A G9A C30A A42U C49U U59C A69C], for which the yeast fitness was no more than 0.5.
Turning to GUACCGUUGGCGUAAUGGUAACGCCUCUCCCUCCUAAGGAGAAGACUGCGGGUUCGAGUCCCGUACGGAACG [U3A G25C], the yeast fitness is 1.03.
On to GUACCGUUGGCGUAACGGUCACGCGUCUCCCUCCUAAGGAGAAGACUGCGGGUUCGAGUCCCGUACGGAACG [U3A U16C A20C], for which the yeast fitness is no more than 0.5.
In the case of GUACCGUUGACGUAAUGGAAACGCGUCUCCCUCCUAAGGAGGAGACUGCGGGUUCGAGUCCCGAACGGAACG [U3A G10A U19A A42G U64A] it was no more than 0.5; in that of GUACCGUUGGCGUAACGGUAACGCGUCUCCCUCCUAAGGAGAAGAUUGCGGGUUCGAGUCCCGUACGGAACG [U3A U16C C46U], 0.631; in that of GUACCGUUGGCGUAAUGAUAAUGCGUCUCCCUCCUAAGGAGAAGACUGCGGGUUCGAGUCCCGUACGGAACG [U3A G18A C22U], no more than 0.5.
In the case of GUACCGUUGGCGCAAUGGUAACGCGUCUCCCUCCUAAGGAGAAGACUGCGGGUUCGAGUCCCGUACGGUACG [U3A U13C A69U] it was 0.72.
Take GUACCGCUGGCGUAUUGGUAACCCGUUUCCCUCCUAAGGAGAAGACUGCGGAUUCGAGUCCCGUACGGAACG [U3A U7C A15U G23C C27U G52A]: the yeast fitness is no more than 0.5.
Turning to GUACCGUUGGCGUAAUGACAACGCGUGUCCCUCCUAAGGAGAAGACUGCGGGUUCGAGUCACGGACGGAACG [U3A G18A U19C C27G C61A U64G], the yeast fitness is no more than 0.5.
The figure for GUACCGUAGGCGUAAUGGUAACGCGUCUCCCUCCUAAGGAGAUGACUGCGGGUUUGAGUCCCGUACGGAACG [U3A U8A A43U C55U] is no more than 0.5.
Regarding GUACCGUUGGCCUAAUGGUACCGCGUCUCCCUCCUCAGGAGAAGACUGCGGGUUCGAGUCCCGUACGGAUCG [U3A G12C A21C A36C A70U], the yeast fitness amounted to 0.553.
The figure for GUACCGUUGGCGUAAUCGUCACGCGUCACCCUCCUAAGGAGAAGACUGCGGGUUCGAGUCCCGUACGGAACG [U3A G17C A20C U28A] is no more than 0.5; for GUACCGUUGGCGUAAUGGUAACGCGUCUCCCUCCUAAGGACAAGACUGCGGGUUUGAGUCCCGUACGGAACG [U3A G41C C55U] it is no more than 0.5.
The figure for GUACCGUUGGCGUAAUGGUAACGCCUCUCCCUCCUAAGGAGAAGACAGCGGGUUCGAGUCCCGUACGGAACG [U3A G25C U47A] is 0.547; for GUACCGUAGGCGUAAUGGUAACGCGUCUCCGUCCUAAGGCGAAGACUGCGGGUUCGAGUCCCGUACGGAACG [U3A U8A C31G A40C] it is 0.563; for GUACCGUUAGCGUCAUGGUAACGCGUCUCCCUCCUAAGGAGAAGACUGCGGGUUCGAGUCCCGUACGGAACG [U3A G9A A14C] it is 0.551.
With GUACCGUUGGCGUAAUCGUCACGCGUCACCCUCCUAAGGAGAAGAAUGCGGGUUCGAGUCACGUACGGAACG [U3A G17C A20C U28A C46A C61A], the yeast fitness was no more than 0.5.
